We go through 38 variants from the RNAGym collection of RNA variant scans (doi:10.1126/science.aae0568).

Fewer inactive variants are shown than the library holds.

The chains are these.
B1: tRNA (parent)
chain: GUUCCGUUGGCGUAAUGGUAACGCGUCUCCCUCCUAAGGAGAAGACUGCGGGUUCGAGUCCCGUACGGAACG

In the data set the parent is B1. Kind of data set: yeast fitness relative to wild type (ratio to wild type); higher = fitter; tRNA-Arg(CCU), competitive growth, 37 C, YPD. A digest of the protocol: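 A pool of Saccharomyces cerevisiae strains, each with a tRNA-Arg(CCU) gene variant at the native genomic locus, was competed in YPD at 37°C for 24 hours across six parallel replicates. The variants had been chemically synthesised at a 3% per-site mutation rate over 69 sites, and gene amplicons before and after competition were read by 100-nucleotide paired-end sequencing. Darwinian fitness relative to wild type rested on changes in genotype frequencies. Genotypes required ≥ 100 starting reads, and estimates < 0.5 were set to 0.5.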
Regarding GUUGCGUUCGCGUAAUGGUAACGCGUCUCCCUCCUAAGGAAAAGACUGCGGGUUCGAGUCCCGUACGGAACG [C4G G9C G41A], the yeast fitness is at most 0.5. For the variant GUUGCGUUGGCGUAAUGGUAACGCGUCUCCAUCCUAAGGAGAAGACUGCGGGUUCGAGUCUCGUACGGAACG [C4G C31A C61U], the yeast fitness is at most 0.5. With GUUGCGUUGGCGUAAUAGUAACGCGUCUCCCUCCUAAGGAGAAGACUGCGGGUUUGAGUCCCGUACGGAGCG [C4G G17A C55U A70G], the yeast fitness is at most 0.5. The same measure for GUUGCGUUGGCGUAAUGGUAACGCGUCUCCCUUCUAAGGAGAAGACUGCGGGUUAGAGUCCCGUACGGAACG [C4G C33U C55A]: at most 0.5. Take GUUGCGUUGGCGUAAUGGUAACGCGUCUCCAUGCUAAGGAGAAGACUGCGCAUUCGAGUGCCGUACGGAACG [C4G C31A C33G G51C G52A C60G]: the yeast fitness was at most 0.5. As for GUUGCGUUGGCGUAAUAGUAACGCGUCUCCCUCCUAAGGACAAGACUGCGGGUUCGAAUCCCGUACGGAACG [C4G G17A G41C G58A], the yeast fitness is at most 0.5. As to GUUGCGUUGGCGUAAUGGUAACGCGUCUCCCUCCUAAGGAGAAGACUGCGGGUUCGAGUUGCGUACGGAACG [C4G C60U C61G], the yeast fitness is at most 0.5.

As to GUUGCCUUGGCGUAAUGGUAACGCAUCUACAUGCUAAGGACAAGACUGCGGGUUCGAGUCCCGUACGGAACG [C4G G6C G25A C29A C31A C33G G41C], the yeast fitness is at most 0.5. The same measure for GUUGCGUUGGCCUAAUGGUAACGCGUCUCCCUCCUAAGGAGAAGACUGCGGGUUCGAGUCCCGUACGGAACG [C4G G12C]: 0.676.

As for GUUGCGUUGGCGUAAUGGUAACGCGUCUCCUUCCUAAGGAGAAGACUCCGGGUUCGAGUCCCGUACGGAACG [C4G C31U G48C], the yeast fitness came out at 0.647. On to GUUGCCUGGGCGUAAUAGUAACGCGUCUCCCCCCUAAGGAGAAGACUGCGGGUUCGAGUCCCGUACGGAACG [C4G G6C U8G G17A U32C], for which the yeast fitness was at most 0.5. Take GUUGCGUUAGCGUAAUGGUAACGCGUCUCCCUCCUAAGGAGAAGACUGCGGGUUCGAGUCCCGUACGGAACG [C4G G9A]: the yeast fitness turned out to be 0.916.

With GUUGCGUUGGCGUAAUGGUAACGCGUCUUCCUCCUAAGGAGAGGACUGCGGGGUCGAGUCCCAUACGGAACG [C4G C29U A43G U53G G63A], the yeast fitness is at most 0.5.

On to GUUGCGUUGGCUUCAUGGUAACGCGUCUCCCUCCUAAGGAGAAGACUGUGGGUUCGAGUCCCGUAUGGAACG [C4G G12U A14C C49U C66U], for which the yeast fitness was at most 0.5. As for GUUGCAUUGGUGUAAUGGUAACGCGUCUCCCUCCUAAGGAGAAGACUGCGGGUUCGAGUCUCGUACGGAACG [C4G G6A C11U C61U], the yeast fitness is at most 0.5. The same measure for GUUGCGUUGCCGUAAUGGUAACGCGUCUCCUUCCUAAGGAGAAGACUGCGGGAUCGAGUCCCGUACGGAACG [C4G G10C C31U U53A]: at most 0.5; for GUUGCGUUGGCGUAAUGGUAACGCGUCUCACUCCUAAGGAGUAGACUGCGGGUUUGAGUCCCGUAAGGAACG [C4G C30A A42U C55U C66A]: at most 0.5. Consider GUUGCGUUGGCGUAAUAGUAAAGCGUCUCCCUCCUAAAGAGAAGACUGUGGGCUCGAGUCCCGUACGGAACG [C4G G17A C22A G38A C49U U53C], for which the yeast fitness is at most 0.5. The same measure for GUUGCGUUGGCGUAAUGGUAACGCGUCUACCUCCUAAGGAGAAGAAUGCGGGUUCGAAUCCCGUACGGAACG [C4G C29A C46A G58A]: 0.525; for GUUGCGUUCGCGUAAUGGUAACGCGUCUCCCUCAUGAGGCGAAGACUGCGGGUUCGAGUCCCGUACGGAACG [C4G G9C C34A A36G A40C]: at most 0.5. Consider GUUGCGUUGGCGUAAUAGUAAAGCGUCUCCCUCCUAAAGAGAAGACUGCGGGUUCGAGUCCCGUACGGAACG [C4G G17A C22A G38A], for which the yeast fitness was 0.638.

Consider GUUGCGUUGGCGUAAUGGUAACGCGUCUCCCUCCUAAGGAGAAGACUGUGGGUUCGAGCCCCGUACGGAACG [C4G C49U U59C], for which the yeast fitness was found to be 0.576. The same measure for GUUGCGUUGGCGUAAUGGUAACGCGUCUCCCUCCUAAGGAGAAGACUGCGGGUUCGAGUCACGUACAGAACG [C4G C61A G67A]: 0.553; for GUUGCGUUGGCGUAAUGGUAACGCGUCUCACUCCUAAGGAGAAGUCUGCGGGUUUGAGUCCCGUACGGAACG [C4G C30A A45U C55U]: at most 0.5; for GUUGCGUUGGCGUAAUAGUAACGCGUCUCCCUCCUAAGGAGAAGACUGCGGGUUCGACUUCCGUACGGUACG [C4G G17A G58C C60U A69U]: at most 0.5. Turning to GUUGCGUUGGCGUAAUGGUAACGCGUCUCCUUCCUAAGGAGAAGACUGCGGGUUCGAGUCCCGUACGGAACG [C4G C31U], the yeast fitness amounted to 1.12. In the case of GUUGCGUUGGCGUAAUGGUAACGUGUCUCCCUCCUAAGGAGAAGACUGCGGGUUCGAGCCCCGUACGGAACG [C4G C24U U59C], the yeast fitness is at most 0.5. Consider GUUGCCUUGGCGUAAUGGUAACGCGUCUCCCUCCUAAGGAGAUGACUACGGGUUCGAGUCCCGUAGGGAACG [C4G G6C A43U G48A C66G], for which the yeast fitness was determined as 0.512. The same measure for GUUGCGUUGGCGUAAUGGUAACGCGUCUCACUCUUAGGGAGAAGACUGCGGGUUCGAGUCCCGUACGGAACG [C4G C30A C34U A37G]: at most 0.5; for GUUGCGUUGGCGUAAUGGUAACGCGUCUCCCUCGUAAGGAGAAGACUGCGGGUUCGAGACCCGUACGGAACG [C4G C34G U59A]: at most 0.5; for GUUGCGUUGGCGUAAUGGUAACGCGUCUCGCUCCUAAGGAGAAGACUGCGGGUUCGAGUCCCGUACGGCGCG [C4G C30G A69C A70G]: at most 0.5. Take GUUGCGUUGGCGUAAUGGUAACGCGUCUCGCUCCUAAGGAGAAGACUGCUGGUUCGAGUCCCGUACGGAACG [C4G C30G G50U]: the yeast fitness was at most 0.5. Turning to GUUGCGUUGGCGUAAUGGUAACGCGUCUACCUGCUAAGGAGAAGCCUGCGGGUUCGAGUCCCGUACGGAACG [C4G C29A C33G A45C], the yeast fitness was determined as 0.588. Regarding GUUGCGUUGGCCUAAUGGUAACGCGUCUCCCUCCAAAGGAGAAGACUGGGGGUUCGAGUCCCGUAUGGAACG [C4G G12C U35A C49G C66U], the yeast fitness is 0.658. For GUUGCGUUGGCGUAAUGGUAACGCGUGUCCCUCCUAAGGAGAAGAGUGCGGGUCCGAGUCCCGUACGGAACG [C4G C27G C46G U54C], the yeast fitness stood at 0.64. With GUUGCGUUAGCGUAAUGGUAAUGCGUCUCCCUCCUAAGGAGAAGAGUGCGGGUUCCAGUCCCGUACGGAACG [C4G G9A C22U C46G G56C], the yeast fitness is at most 0.5. Consider GUUGCGUUGGCGUAAUCGUAAAGCGUGUCCCUUCUAAGGAGAAGACUGGGGGUUCGAGUCCCGUACGGAACG [C4G G17C C22A C27G C33U C49G], for which the yeast fitness is at most 0.5. For GUUGCGUUGCCGUAAUGGUAACGCGUGUCCCUCCUAGGAAGAAGACUGCGGGUUCGAGUCCCGUACGGAACG [C4G G10C C27G A37G G39A], the yeast fitness is at most 0.5.
